Compounds with a hit are over-represented: about 3% of the library has one in this group of screens.
5HT1a ag: activates the human 5-HT1a serotonin receptor; P08908; CHO 5-HT1a Ga15 NFAT-bla reporter, FRET ratio; 0% basal, 100% maximal reference agonist; activation, % at 10 µM; 65,000 compounds, 0.56% hits; AID 567;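 active means activation above the screen-wide mean activation plus 3 SD, cut at about 19% in these data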
Target sequence (P08908 whole entry, looked up): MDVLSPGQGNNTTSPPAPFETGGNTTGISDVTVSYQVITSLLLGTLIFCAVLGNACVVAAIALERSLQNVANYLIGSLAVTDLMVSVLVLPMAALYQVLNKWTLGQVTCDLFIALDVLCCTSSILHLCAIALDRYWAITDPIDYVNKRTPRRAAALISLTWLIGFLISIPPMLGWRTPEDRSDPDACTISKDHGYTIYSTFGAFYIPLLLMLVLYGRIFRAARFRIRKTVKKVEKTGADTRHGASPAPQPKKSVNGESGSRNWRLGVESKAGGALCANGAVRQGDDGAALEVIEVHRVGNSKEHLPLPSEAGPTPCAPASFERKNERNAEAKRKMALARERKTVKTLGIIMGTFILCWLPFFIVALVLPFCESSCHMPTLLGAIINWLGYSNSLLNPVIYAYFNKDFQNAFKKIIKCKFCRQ
S1P1 ag pot: S1P1 (human) agonism or agonism potentiation; S1P1 CRE-bla cells, forskolin, beta-lactamase FRET, potentiator mode; S1P1 agonist co-added at EC20, 2 nM; 100% = saturating reference agonist, 0% = basal; P21453; AID 449; activation, % at 9.5 µM; 56,000 compounds, 0.57% hits;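 active means activation above a cutoff set at the mean activation of all tested compounds plus 3 SD, cut at about 54% in these data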;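 further: forskolin at 4 µM as EC80 and the EC20 agonist is SEW2871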
HTR1E antagonist: antagonists of human 5-HT1E serotonin receptor | P28566 | inhibition, % at 6 µM | 65,000 compounds, 0.99% hits | CHO 5-HT1E Ga15 NFAT-bla reporter, FRET, antagonist;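 active means inhibition above a set limit, the mean inhibition across every tested compound plus 3 SD, cut at about 29% in these data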;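 further: signal is the 460 over 535 nm emission ratio of beta-lactamase substrate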
HTR1E agonist: 5-HT1E (human) receptor agonism; P28566; 65,000 compounds, 0.69% hits; CHO 5-HT1E Ga15 NFAT-bla reporter, FRET; 0% DMSO wells, 100% control agonist wells; activation, % at 6 µM;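 active means activation above a set limit, the screen-wide mean activation plus 3 SD, cut at about 8.5% in these data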
S1P3 agonist: activates the human S1P3 receptor. Q99500. S1P3 NFAT-BLA reporter cells, agonism, FRET ratio; relative to 1 µM S1P, basal subtracted. activation, % at 4.5 µM. 60,000 compounds, 0.1% hits. AID 373;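 active means activation above the screen-wide mean plus 3 SD, cut at about 4.5% in these data, passing the limit was not always enough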
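Measure – % activation relative to 1 µM S1P (100%), per plate · System – stable CHO line with human S1P3, Gα16, NFAT-BLA reporter · Timing – cells plated overnight, compound 4 h 37 °C, substrate 2 h RT · Technique – fluorescent BLA substrate, ex 405 nm, em 460/535 nm ratio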
5HT1a antag: blocks the human serotonin 5-HT1a receptor; P08908; CHO 5-HT1a Ga15 NFAT-bla reporter, antagonist mode; inhibition, % at 10 µM; 62,000 compounds, 0.68% hits; AID 612;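 active means inhibition above the mean of all tested compounds plus 3 SD, cut at about 43% in these data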;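 further: receptor stimulated by 5-CT agonist at 100 nM near EC80; beta-lactamase reporter measured by ratiometric fluorescence of a cleavable substrate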
Hits are given with their value; i = inactive; nt = no result given.

SMILES	5HT1a ag	S1P1 ag pot	HTR1E antagonist	HTR1E agonist	S1P3 agonist	5HT1a antag
Nc1nc(-c2ccccc2)nc(-c2ccccc2O)n1	i	i	i	i	i	51
CCOC(=O)c1ccc(NC(=O)Nc2ccc3c4c(cccc24)C(=O)N3CC)cc1	i	i	30.3	i	i	i
O=C(OC(C(=O)NC1CCCC1)c1ccccc1F)c1ccco1 (stereo not drawn)	156	i	i	i	i	i
CSc1nc(N2CCOCC2)c2c3c(sc2n1)CCCC3	i	i	32.5	i	i	i
CCC(=O)Nc1c(C#N)c2nc3ccccc3nc2n1C1CCCCC1	i	i	i	i	i	nt
Cc1ccc(OCCn2c(C)c(/C=N/n3cnnc3)c3ccccc32)cc1	i	i	44	i	i	i
Cc1ccc(N=c2oc3cc(O)ccc3cc2C(N)=O)cc1	71	i	i	22	i	i
COc1ccc(OC)c(CNc2nc3ccccc3n2CCN2CCCCC2)c1	i	i	i	i	i	i
O=C(CSc1nnc(Cc2csc(Nc3cccc(Cl)c3)n2)o1)N1CCc2ccccc21	i	78	i	i	i	i
O=C1CSC(c2ccccc2F)N1CCN1CCCCC1 (stereo not drawn)	i	i	i	i	i	i
COc1cc2c(cc1OC)C(c1cc(OC)c(OC)c(OC)c1)NCC2 (stereo not drawn)	i	i	i	i	i	i
CCOc1cc(C(=O)Nc2ccc3c(c2)OCO3)ccc1OC(F)F	i	i	i	i	i	i
CCNc1nc(SCc2ccccc2)nc(N2CCOCC2)n1	i	i	36.3	i	i	i
CC1(C)N=C(c2ccc(Cl)cc2)C(=O)N1	i	i	i	i	i	i
CCN(CC)CCCNC(=O)N[C@@H](Cc1ccccc1)C(=O)O	i	i	i	i	i	i
CC(=O)C1=C(C)NC(SCC(=O)c2ccc(Cl)c(Cl)c2)=C(C#N)C1c1ccco1 (stereo not drawn)	i	i	i	i	i	i
CCOC(=O)Nc1ccc2c(c1)N(C(=O)CN1CCN(C)CC1)c1ccccc1S2	i	i	i	i	i	i
CC(=O)NCc1ccc(C(=O)CSc2nnc(-c3ccncc3)n2Cc2ccccc2)o1	i	i	i	12	i	i
COc1ccc(Nc2nc(N)nc(CSc3n[nH]c(-c4ccccc4)n3)n2)cc1	i	i	42.1	i	i	i
O=C(NC1CCCc2ccccc21)C1CCC(CNc2c(N3CCOCC3)c(=O)c2=O)CC1 (stereo not drawn)	i	i	i	i	i	i
Cc1ccc(Cn2nnc3c(=O)n(Cc4cc(C)ccc4C)cnc32)cc1	i	i	i	i	i	i
O=C(CSc1nnc(CNc2ccccc2)o1)N1CCc2ccccc21	i	i	i	i	i	i
O=C(CN1C(=O)c2ccccc2C1=O)Nc1ccccc1C(=O)N1CCCC1	i	i	i	i	i	i
CC(=O)Nc1ccc(CN2CCN(c3cccc(C(F)(F)F)c3)CC2)cc1	i	i	i	23	i	i
CC(C)=CCC(C)(C)CNC(=O)NC1CCCCC1	i	i	99	i	i	nt
SMILES	5HT1a ag	S1P1 ag pot	HTR1E antagonist	HTR1E agonist	S1P3 agonist	5HT1a antag
O=S(=O)(c1cccc(Cl)c1)N1CCCC1	i	nt	i	130.8	nt	i
CN(CC(=O)NCCC1=CCCCC1)S(=O)(=O)c1ccc2c(c1)CCC(=O)N2	i	i	i	i	i	i
N#CCCN(Cc1cccnc1)C(=O)c1ccc(S(=O)(=O)N2CCOCC2)cc1	i	i	i	i	i	i
O=C(O)CS(=O)(=O)CC(=O)O	i	i	i	i	i	i
COc1ccc(CCNC(=O)c2c(O)c3c([nH]c2=O)CCCC3)cc1	i	nt	i	i	nt	i
COc1cc(-c2nn3c(Cc4ccccc4)nnc3s2)cc(OC)c1OC	i	nt	31	i	i	i
COC(=O)NCCOC(=O)N(O)c1ccc(Br)cc1	i	i	i	i	i	i
CCCCOc1ccc(-c2nnn(CC(=O)NCc3ccco3)n2)cc1	i	i	29	i	i	i
CCN1CCN(Cc2ccc(OC)c(OCc3ccccc3)c2)CC1	i	i	i	i	i	i
CCn1cc(C(=O)NC2CCCCCC2)c2cc(OC)c(OC)cc2c1=O	i	nt	i	i	nt	i
COc1ccc(N2CCN(CC(O)c3c[nH]c4ccc(OC)cc34)CC2C)cc1 (stereo not drawn)	23	i	i	i	i	i
CCCSc1nnc(NC(=O)Nc2ccc(F)cc2)s1	i	i	32	i	i	nt
Cc1ccc(C(=O)CSc2nnc(COc3cccc4cccnc34)o2)cc1	i	i	i	i	i	i
c1ccc(CSc2nnc(-c3c[nH]c4ccccc34)o2)cc1	i	97.8	i	i	i	i
C=CCSc1nc2ccccc2n1Cc1nnc(-c2cccs2)o1	i	i	i	18	i	i
COC(=O)C1CCN(S(=O)(=O)Cc2ccccc2)CC1	i	i	i	i	i	i
Cc1cc(C)n2nc(SC3CCCCN(C(=O)c4ccc(F)cc4)C3=O)nc2n1 (stereo not drawn)	i	i	i	i	i	i
COc1ccc(N=c2oc3cc(O)ccc3cc2C(=O)NCC2CCCO2)cc1 (stereo not drawn)	26	i	i	i	i	i
Cc1ccc(C)c(OCCCC(=O)Nc2ccc(N3CCOCC3)cc2)c1	26	i	i	i	i	i
Cc1c(/C=N/n2cnnc2)c2ccccc2n1CCOc1ccc(Cl)cc1	i	nt	33	i	nt	i
Cc1c(C(=O)O)c2cc(O)ccc2n1-c1ccccc1	i	i	i	i	i	i
COc1ccc(N(CC(=O)NCc2cccs2)S(=O)(=O)c2c(C)nn(C)c2C)cc1	i	i	34	i	i	i
CC(C)(C)n1nnnc1C(c1ccccc1F)N(Cc1ccco1)CC1CCCO1 (stereo not drawn)	i	i	i	i	i	i
O=S(=O)(c1cccc(S(=O)(=O)N2CCCC2)c1)c1cccc(S(=O)(=O)N2CCCC2)c1	i	i	i	i	i	i
CSc1nc2ccc(NC(=O)C3CC(=O)N(Cc4ccco4)C3)cc2s1 (stereo not drawn)	i	nt	i	i	nt	i
SMILES	5HT1a ag	S1P1 ag pot	HTR1E antagonist	HTR1E agonist	S1P3 agonist	5HT1a antag
CCCn1c(NCc2ccco2)nc2ccccc21	i	i	i	i	i	i
Cn1c(=O)c2c(nc(Oc3ccc4c(c3)OCO4)n2Cc2ccc(Br)cc2)n(C)c1=O	40	i	i	i	i	nt
CCN1CCn2c1nc(N1CCCCC1)nc2=O	i	i	i	9.4	i	i
CCOC(=O)c1nnn(-c2nonc2N)c1CSc1ccc(C)cc1	i	i	i	i	i	i
CCOc1ncccc1C(=O)Nc1ccccc1C(=O)NCc1ccc2c(c1)OCO2	i	i	i	i	i	i
CC(C)Cn1c(N)c(C(=O)COC(=O)c2ccc3c(c2)OCCO3)c(=O)n(C)c1=O	i	i	i	i	i	i

Screens: PubChem BioAssay, The Scripps Research Institute Molecular Screening Center
